Assay results from different studies.
Lines come from different studies, so protocols differ.
Cell line: A549
Observed: cell growth or viability

| SMILES | assay | setting | IC50 [µM] |
| --- | --- | --- | --- |
| O=C(NC(=S)Nc1ccc([N+](=O)[O-])cc1)c1ccc2ccccc2c1 |  | 48 h | 5.24 |
| C=CC(=O)Nc1cccc(Oc2nc(Nc3ccc(N4CCN(C)CC4)cc3)nc3ccsc23)c1 | MTT |  | 4.22 |
| COc1ccccc1/C=C/CNCC(O)COc1ccc2ccccc2c1 (stereo not shown) | CCK-8 | 72 h | 17.1 |
| COc1ccnc(COc2ccc(NC(=O)Nc3ccc(Cl)cc3)cc2)c1OC | MTT | 72 h | 10.4 |
| O=C1NC(=NCc2cccs2)S/C1=C\c1ccc2ncccc2c1 |  |  | > 10 |
| O=C(NC(=S)N1CCCC1)c1ccc2ccccc2c1 |  | 48 h | 4.22 |
| COc1ccccc1OCCNC(=O)COc1cccc2[nH]c3ccccc3c12 | CCK-8 | 72 h | > 100 |
| CC1=C(O)C(=O)C=C2C1=CC=C1[C@@]2(C)CC[C@@]2(C)[C@@H]3C[C@](C)(C(=O)OCCCBr)CC[C@]3(C)CC[C@]12C | MTT | 48 h | 4.95 |
| Oc1ncnc2cc(Nc3nc(-c4ccc(Br)cc4)cs3)ccc12 | MTT |  | 22.9 |
| CCOc1cc(OCC)cc(C(=O)O[C@@H]2CN3Cc4c(cc5c(c4OC)OCO5)[C@@]24C=C[C@H](OC)C[C@@H]34)c1 | WST-1 |  | > 10 |
| CCC(=O)Nc1cc(Nc2nc(N3CCc4sccc4C3)c3cccnc3n2)c(OC)cc1N1CCN(CC)CC1 | MTT |  | 21.9 |
| Cc1c(OCC(F)(F)F)ccnc1COc1ccc(NC(=O)Nc2ccc(F)cc2)cc1 | MTT | 72 h | 5.37 |
| CCC(=O)Nc1cc(Nc2nc(N3CCc4sccc4C3)c3cccnc3n2)c(OC)cc1N1CCSCC1 | MTT |  | 7.91 |
| Cc1ccc(NC(=O)CSc2nnc(Cn3cnc4c3c(=O)n(C)c(=O)n4C)n2-c2ccccc2)c(C)c1 | MTT |  | 7.39 |
| COc1ccc(-c2nn(-c3ccc(S(C)(=O)=O)cc3)cc2/C=N/N=c2\[nH]c(-c3ccc(Br)cc3)cs2)cc1 | MTT | 48 h | 14.3 |
| COc1ccccc1/C=C/CNCC(O)COc1ccc2[nH]ccc2c1 (stereo not shown) | CCK-8 | 72 h | 25.4 |
| CCCCCCCCCCCC(=O)Oc1c(C)c(O)c(C(=O)/C=C/c2ccccc2)c(OC)c1C | SRB | 72 h | > 50 |
| COc1cc2ncnc(Nc3ccc(F)c(Cl)c3)c2cc1NC(=O)N/N=C/c1cccn1CCCN(C)C | MTT | 72 h | 2 |
| CC(C)(C)NC(=O)NNC(=O)c1ccc(Nc2nccc(-c3ccccn3)n2)cc1 | MTT |  | > 40 |
| Cc1nc(Nc2ncc(C(=O)Nc3c(C)cccc3Cl)s2)cc(N2CCN(CCO)CC2)n1 | MTT | 48 h | 11.8 |

| SMILES | assay | setting | IC50 [µM] |
| --- | --- | --- | --- |
| CCN(CC)CCn1cccc1/C=N/NC(=O)Nc1cc2c(Nc3ccc(F)c(Cl)c3)ncnc2cc1O[C@H]1CCOC1 | MTT | 72 h | 1.59 |
| C[C@H]1Oc2cc(cnc2N)-c2c(nn(C)c2C#N)CN(C)C(=O)c2ccc(F)cc21 |  |  | > 8.4 |
| COc1c(C)cnc(COc2ccc(NC(=O)Nc3cc(F)cc(F)c3)cc2)c1C | MTT | 72 h | 10.2 |
| O=C1Nc2ccccc2/C1=N/NC(=O)c1cc2ccccc2[nH]1 |  |  | 13 |
| CCCCC[C@H](O)CC(=O)CCc1ccc(O)c(OC)c1 | SRB |  | 208 |
| COc1cccc(Oc2ccccc2NC(=O)CNC(=O)c2c(C)cc(C)cc2C)c1 |  |  | 4.7 |
| Cc1ccc(NC(=O)NNC(=O)c2ccc(Nc3nccc(-c4cccnc4)n3)cc2)cc1 | MTT | 24 h | 8.38 |
| Cc1ccc(C)n1-c1ccc(-c2nnc(S)s2)cc1 | MTT | 72 h | 223 |
| COc1ccnc(COc2ccc(NC(=O)Nc3cccc(C(F)(F)F)c3)cc2)c1OC | MTT | 72 h | 6.65 |
| CCN(CC)CCCn1cccc1/C=N/NC(=O)Nc1cc2c(Nc3ccc(F)c(Cl)c3)ncnc2cc1O[C@H]1CCOC1 | MTT | 72 h | 2.36 |
| COc1cc(-c2nc(C(=O)Nc3nnc(-c4cc5ccccc5n4C)s3)cc3c2[nH]c2ccccc23)cc(OC)c1OC | MTT | 72 h | 7.85 |
| O=C(N/N=C/c1cccn1CCCN1CCCC1)Nc1cc2c(Nc3ccc(F)c(Cl)c3)ncnc2cc1O[C@H]1CCOC1 | MTT | 72 h | 4.36 |
| O=C(NC(=S)NCc1ccc(CNC(=S)NC(=O)c2ccc3ccccc3c2)cc1)c1ccc2ccccc2c1 |  | 48 h | 2.82 |
| O=C(N/N=C1\C(=O)N(c2ccccc2)c2ccccc21)c1cc2ccccc2[nH]1 |  |  | 2.41 |
| CCCNc1nc(NCCC)nc(Nc2ccc(Br)cc2)n1 | SRB | 72 h | 16.1 |
| C=CC(=O)Nc1cc(Nc2nc(N3CCc4sccc4C3)c3cccnc3n2)c(OC)cc1N1CCSCC1 | MTT |  | 23.9 |
| COc1ccccc1/C=C/CNCC(O)COc1cccc2ncccc12 (stereo not shown) | CCK-8 | 72 h | 28.1 |
| COc1ccc(/C=C2\SC(=S)N(CC(=O)Nc3ccccc3)C2=O)cc1 | MTT |  | 25.7 |
| CN(C)C/C=N/NC(=O)Nc1cc2c(Nc3ccc(F)c(Cl)c3)ncnc2cc1O[C@H]1CCOC1 | MTT | 72 h | 5.38 |
| Nc1ccc(-c2csc(Nc3ccc4c(O)ncnc4c3)n2)cc1 | MTT |  | 29.6 |
